Source: PubChem (Broad Institute)
Shown are actives, neighbours in structure and some others; about 3.5% of the full set was active somewhere.
PGC1a acetyl inh: lowers PGC1a acetylation signal in U2OS cells. AlphaScreen anti-acetyl-lysine; with virally co-expressed GCN5 acetyltransferase. actives 0.17% (n = 350,000). AID 651687. inhibition, % at 15.6 µM;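 active = every replicate shows inhibition of at least 40%; inconclusive = mean inhibition at least 40% but some replicate below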;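 note: 0% = neutral control wells and 100% = positive control wells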
FN deposit inh: fibronectin deposition inhibition; AH1F fibroblasts, Alexa488-fibronectin deposition fluorescence, overnight; inhibition, % at 12.6 µM; actives 0.086% (n = 350,000); AID 743247;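 active = mean inhibition across replicates of 30% or more, regardless of how many single replicates reach that level; inconclusive = mean under 30% yet at least half of replicates reach 30%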;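 note: positive control wells lacked labelled fibronectin entirely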
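Material: AH1F fibroblasts assembling fluorescent fibronectin matrix; amount: 10000 AH1F cells/well; medium: DMEM, 2% serum; reagent: Alexa488-fibronectin, 24 nM final in well; dosing: single compound dose, delivered by pin transfer; incubation: 1 h adhesion, overnight exposure; detection: fluorescence after three HBSS washes, excitation 485 nm, emission 525 nm; measure: fibronectin deposition inhibition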
Ecoli rRNA inh: inhibits bacterial ribosomal RNA function over humanized ribosomes. E. coli WT GFP vs humanized-ribosome RFP mutants, fluorescence, 24 h; active compounds read low; DMSO median 0, no signal -100. GFP signal change (wild-type ribosome), % (test concentration not listed). actives 1.6% (n = 350,000). AID 720706;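 active = significant combined selectivity score with lowered wild-type GFP, culture density cut under 30%, mutant RFP and density less affected; inactive = any of these conditions unmet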
DENV2 CPE rescue: DENV2-induced cell death inhibition; DENV2-infected cells, cytopathic effect rescue, plate reader; CPE inhibition, % at 9.99 µM; actives 1.7% (n = 350,000); AID 651640; in the data active = CPE inhibition above about 20%, passing the limit was not always enough; inconclusive = no clear call, values can overlap the other calls; tested in BHK-21 cells;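 note: 0% = median of neutral control wells and 100% = median of positive control wells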
PglD DTNB: blocks C. jejuni PglD acetyltransferase activity. actives 0.098% (n = 360,000). inhibition, % at 12.5 µM. purified PglD enzyme, DTNB colorimetric CoA detection; in the data active = inhibition above about 16%, passing the limit was not always enough; inconclusive = no clear call, values can overlap the other calls
HIV Env fusion: HIV envelope-mediated fusion inhibition | HeLa-JRFL Env/CEM21 cell fusion, luciferase | inhibition, % at 12.3 µM | actives 1.1% (n = 360,000);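 active = mean replicate inhibition score of at least 50 and every replicate individually at or above 50; inconclusive = only one of the two criteria met; inactive = mean below 50 and not all replicates reaching 50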;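 note: 0% = plate neutral controls and 100% = maraviroc near 300 nM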
Numbers without * were called inactive; [ ] = dose if it differs, or a comment.

What do the screens show for `COC(=O)C[C@@H]1CC[C@@H]2[C@H](COC[C@@H](O)CN2C(=O)Nc2cccc(F)c2)O1`?
PGC1a acetyl inh: -5; FN deposit inh: -7; Ecoli rRNA inh: -19; DENV2 CPE rescue: 11; PglD DTNB: 3; HIV Env fusion: -3[16.7 µM]

Results for COCCNC(=O)C[C@H]1CC[C@@H]2[C@H](COC[C@@H](O)CN2Cc2cccc(-c3ccncc3)c2)O1 ?
PGC1a acetyl inh: -1; FN deposit inh: -1; Ecoli rRNA inh: 0; DENV2 CPE rescue: -2; PglD DTNB: 2; HIV Env fusion: 12[16.7 µM]

What do the screens show for `CCC(=O)N1CC[C@@H]2[C@H](CO)Nc3ccc(C#Cc4cccc(OC)c4)cc3[C@@H]21`?
PGC1a acetyl inh: 9; FN deposit inh: 2; Ecoli rRNA inh: -3; PglD DTNB: -3

What do the screens show for `O=C(C1CCCN(S(=O)(=O)c2cccc3nonc23)C1)N1CCN(c2ccccc2)CC1` (stereo not drawn)?
PGC1a acetyl inh: -5; Ecoli rRNA inh: -29*; DENV2 CPE rescue: -2; PglD DTNB: 1

How did COc1ccc(C(=O)NC(=S)N(C)C2CCCCC2)cc1Br do in these assays?
PGC1a acetyl inh: 1; Ecoli rRNA inh: 2; DENV2 CPE rescue: 59*; PglD DTNB: 7; HIV Env fusion: 7

Results for C[C@@H]1CN([C@H](C)CO)C(=O)c2cccc(NC(=O)C3CCCCC3)c2O[C@@H]1CN(C)C(=O)Nc1ccc2c(c1)OCO2 ?
PGC1a acetyl inh: 1; Ecoli rRNA inh: 2; DENV2 CPE rescue: 6; PglD DTNB: -1

Results for COc1ccc(NC(=O)N2CCC3(CC2)CN(C(=O)CN2CCOCC2)[C@@H](CO)c2[nH]c4cc(OC)ccc4c23)cc1 ?
PGC1a acetyl inh: -3; FN deposit inh: -3; Ecoli rRNA inh: 0; DENV2 CPE rescue: 25*

How did CCn1nc(C)c(/C=C/C(=O)Nc2ccc(C)cc2C)c1C do in these assays?
FN deposit inh: 12; Ecoli rRNA inh: -18; DENV2 CPE rescue: 89*

How did COc1ccccc1-c1cnc2c(c1)C(=O)N([C@H](C)CO)C[C@@H](C)[C@@H](CN(C)Cc1ccc(F)cc1)O2 do in these assays?
PGC1a acetyl inh: -2; FN deposit inh: 2; Ecoli rRNA inh: -2; DENV2 CPE rescue: -1; PglD DTNB: -4; HIV Env fusion: 18[16.7 µM]

How did O=C(O)CC/C(=C\c1ccc(N2CCOCC2)c([N+](=O)[O-])c1)c1nc2ccccc2s1 do in these assays?
PGC1a acetyl inh: 5; FN deposit inh: 7; Ecoli rRNA inh: -31; DENV2 CPE rescue: -3; HIV Env fusion: -5

How did COc1ccc(N2C(=O)N3[C@H](c4cccc(C)c4)[C@@H]4C(=O)N(Cc5ccccc5)C(=O)[C@@H]4[C@]3(Cc3ccccc3)C2=O)cc1 do in these assays?
FN deposit inh: -6; Ecoli rRNA inh: 4; DENV2 CPE rescue: 82*; HIV Env fusion: 86*

How did CCN(CC(=O)Nc1c(F)cccc1F)C(=O)c1ccc(=O)n(Cc2ccccc2)n1 do in these assays?
PGC1a acetyl inh: -3; FN deposit inh: 1; Ecoli rRNA inh: 3; DENV2 CPE rescue: 0; PglD DTNB: 12; HIV Env fusion: -5

Results for O=C(NC1CCCCC1)C(c1ccccc1)n1c(=O)c(-c2ccco2)nc2ccccc21 (stereo not drawn) ?
FN deposit inh: -6; Ecoli rRNA inh: -7; DENV2 CPE rescue: inconclusive; HIV Env fusion: 63*

Results for O=C(C[C@H]1CC[C@@H]2[C@H](COC[C@H](O)CN2C(=O)Cc2ccccc2)O1)NC1CCCC1 ?
PGC1a acetyl inh: 29; FN deposit inh: -6; Ecoli rRNA inh: -1; DENV2 CPE rescue: 88*; PglD DTNB: 2

How did CO[C@@H]1CN(C)C(=O)c2cc(NS(=O)(=O)c3ccc(Oc4ccccc4)cc3)ccc2OC[C@H](C)NC[C@@H]1C do in these assays?
PGC1a acetyl inh: 1; FN deposit inh: 9; Ecoli rRNA inh: -2; DENV2 CPE rescue: 2; PglD DTNB: 2; HIV Env fusion: -9[16.7 µM]

How did CO[C@@H]1CN(C)C(=O)c2ccc(NC(=O)C3CCC3)cc2OC[C@@H](C)N(C)C[C@@H]1C do in these assays?
FN deposit inh: -10; Ecoli rRNA inh: 2; DENV2 CPE rescue: -3; PglD DTNB: -3

How did Cc1ccc(S(=O)(=O)Nc2ccc3c(c2)C(=O)N(C)[C@H]2CC[C@@H](CC(=O)NCCc4ccncc4)O[C@@H]2CO3)cc1 do in these assays?
PGC1a acetyl inh: -1; FN deposit inh: -3; Ecoli rRNA inh: 0; DENV2 CPE rescue: -3; PglD DTNB: -2; HIV Env fusion: -9[16.7 µM]

What do the screens show for `COCC(C)n1c(C)cc(C(=O)COC(=O)CCc2nc3ccccc3c(=O)[nH]2)c1C` (stereo not drawn)?
PGC1a acetyl inh: -1; FN deposit inh: 6; Ecoli rRNA inh: -17; DENV2 CPE rescue: 2; PglD DTNB: -3; HIV Env fusion: 24

Results for CC(=O)N(C)C[C@H]1Oc2ncc(C#Cc3ccccc3)cc2C(=O)N([C@H](C)CO)C[C@H]1C ?
PGC1a acetyl inh: 4; Ecoli rRNA inh: 2; DENV2 CPE rescue: 48*; PglD DTNB: 2; HIV Env fusion: 3[16.7 µM]

How did Cc1noc(C)c1S(=O)(=O)Nc1ccc2c(c1)C(=O)N([C@H](C)CO)C[C@H](C)[C@@H](CN(C)C(=O)CCCN(C)C)OCCCC[C@H](C)O2 do in these assays?
PGC1a acetyl inh: 6; Ecoli rRNA inh: 0; DENV2 CPE rescue: 79*; PglD DTNB: 2; HIV Env fusion: 0[16.7 µM]

Results for C[N+]1(C)CCC(=C2c3ccccc3CC(=O)c3sccc32)CC1 ?
PGC1a acetyl inh: 94*; FN deposit inh: 4; PglD DTNB: -2; HIV Env fusion: 64*

Results for Cc1ccc(C[n+]2cc(-c3ccc(Cl)cc3)n3c2CCC3)cc1 ?
PGC1a acetyl inh: -4; FN deposit inh: -14; Ecoli rRNA inh: -47*; DENV2 CPE rescue: 8; PglD DTNB: -3; HIV Env fusion: 23

How did CCOC(=O)C1CCCN(c2c(N3CCOCC3)c(=O)c2=O)C1 (stereo not drawn) do in these assays?
PGC1a acetyl inh: -3; FN deposit inh: -8; Ecoli rRNA inh: 15; DENV2 CPE rescue: 46*; PglD DTNB: 0; HIV Env fusion: 10

How did C[C@@H]1CCC[C@]2(O[C@@H](CCO)C[C@@H](O)[C@@H]2O)O1 do in these assays?
PGC1a acetyl inh: -7; FN deposit inh: -7; Ecoli rRNA inh: 10; DENV2 CPE rescue: 34*; PglD DTNB: 8; HIV Env fusion: -27
